Screening results as filed in PubChem BioAssay.
TRPC4 block – inhibitors of mouse TRPC4 channel; Q9QUQ5; HEK293 TRPC4beta/mu-opioid, DAMGO-evoked Fluo4 calcium flux; hits give low values; B-score at 10 µM; actives 0.39% (n = 300,000);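 active means B-score over 3 SD under the library average, no early fluorescence shift, positive overall ratio signal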
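Material: HEK293 cells with stable TRPC4beta plus mu-opioid receptor expression; probe or stimulus: DAMGO in two steps, submaximal then maximal; technique: Fluo4 calcium fluorescence by kinetic imaging, 5 s 1 Hz baseline; measure: integrated fluorescence ratio relative to baseline, converted to per-well B score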
TRPC4 potent – allosteric potentiators of mouse TRPC4 channel; actives 0.42% (n = 310,000); Q9QUQ5; B-score at 10 µM; HEK293 TRPC4beta/mu-opioid, DAMGO EC20, Fluo-4 Ca2+ flux; hits give high values;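 active means B-score of calcium response area above 5 SD of library B-scores, with initial fluorescence ratio within 5 SD of library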;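 further: B-score of integrated fluorescence ratio over time as area under calcium response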
TRPC6 inhibitor – blocks the mouse TRPC6 cation channel; Q61143; HEK293-TRPC6, membrane potential dye, ACh-evoked depolarization; hits give low values; B-score at 10 µM; actives 1.1% (n = 310,000);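 active means B-score under library mean minus 3 SD, initial fluorescence not abnormally high, positive integrated signal ratio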;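 further: B-score derived from integrated fluorescence ratio over the kinetic read; more negative B-score means stronger inhibition of depolarization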
Target sequence (Q61143 whole entry, looked up): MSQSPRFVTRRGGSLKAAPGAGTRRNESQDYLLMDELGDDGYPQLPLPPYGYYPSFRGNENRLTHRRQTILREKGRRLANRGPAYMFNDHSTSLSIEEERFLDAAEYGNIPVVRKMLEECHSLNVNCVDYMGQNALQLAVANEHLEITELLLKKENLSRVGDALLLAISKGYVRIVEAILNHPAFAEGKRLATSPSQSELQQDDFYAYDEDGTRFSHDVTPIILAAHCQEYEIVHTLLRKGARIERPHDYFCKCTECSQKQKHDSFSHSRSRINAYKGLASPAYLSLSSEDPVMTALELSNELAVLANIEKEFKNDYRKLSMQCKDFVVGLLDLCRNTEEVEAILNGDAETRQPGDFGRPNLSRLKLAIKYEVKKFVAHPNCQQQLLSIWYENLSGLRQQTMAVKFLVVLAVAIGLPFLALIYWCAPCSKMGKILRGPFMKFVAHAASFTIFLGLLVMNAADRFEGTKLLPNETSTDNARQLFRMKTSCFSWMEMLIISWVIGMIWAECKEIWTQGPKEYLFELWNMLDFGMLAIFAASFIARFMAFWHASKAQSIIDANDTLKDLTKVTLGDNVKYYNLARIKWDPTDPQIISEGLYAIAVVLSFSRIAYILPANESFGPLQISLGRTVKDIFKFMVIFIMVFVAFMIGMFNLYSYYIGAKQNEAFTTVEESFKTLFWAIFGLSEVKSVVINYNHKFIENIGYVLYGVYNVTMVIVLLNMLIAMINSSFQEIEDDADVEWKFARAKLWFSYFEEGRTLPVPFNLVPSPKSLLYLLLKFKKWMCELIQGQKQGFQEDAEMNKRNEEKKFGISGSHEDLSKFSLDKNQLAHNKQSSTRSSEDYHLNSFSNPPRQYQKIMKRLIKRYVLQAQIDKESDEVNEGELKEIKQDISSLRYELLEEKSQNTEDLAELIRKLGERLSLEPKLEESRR
TRPC4 act – activators of mouse TRPC4 channel. Q9QUQ5. HEK293 TRPC4beta/mu-opioid, Fluo4 calcium fluorescence; hits give high values. B-score at 10 µM. actives 0.49% (n = 310,000);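 active means B-score above 5 SD of library B-scores, and initial fluorescence ratio not above library mean plus 5 SD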;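 further: positive B-score marks a calcium rise read as TRPC4 activation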
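system = HEK293 cells stably co-expressing mouse TRPC4beta and mu-opioid receptor | schedule = Fluo4 dye loading 45 min at room temperature, 110 s recording | measure = B-scored integrated calcium fluorescence ratio | signal = Fluo4 calcium-sensitive dye fluorescence, kinetic, 1 Hz baseline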
Platelet DG rel – modulates dense granule release in human platelets; human platelet-rich plasma, SFLLRN dense granule ATP release, luminescence; inhibition, %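 (compounds screened at 7.5 µM in platelet-rich plasma)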; actives 0.22% (n = 300,000);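 active means mean replicate score, as percent of positive control, at or above 50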
TRPC6 act – mouse TRPC6 channel activation; HEK293-TRPC6 membrane potential dye fluorescence; hits give high values; actives 0.13% (n = 310,000); Q61143; B-score at 10 µM;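 active means B-score of the integrated fluorescence ratio above library mean plus 3 SD, and starting fluorescence ratio within library mean plus 5 SD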;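 further: higher score means more depolarization so channel activation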
HEK293 TRPC6 ctr – checks TRPC6 modulator effects in parental HEK293 cells; shares compounds with TRPC6 inhibitor; membrane potential signal change, % at 10 µM; AID 488924; membrane potential dye fluorescence; actives 51% (n = 2,400);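 active means membrane potential signal moves up or down beyond 5 SD from buffer-only wells, on both duplicate plates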
HEK293 MPD ctr 2 – second counter-screen for TRPC6 modulators: effect in parental HEK293 cells; shares compounds with TRPC6 inhibitor; actives 14% (n = 2,400); membrane potential dye fluorescence; after compound, maximal acetylcholine stimulation; inhibition, % at 10 µM;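 active means membrane potential signal drops by more than 5 SD from the mean control signal, in both duplicate plates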;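 further: plate controls were acetylcholine ECmax control wells for no effect and buffer only wells for full effect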
TRPC4/MOR mod – mouse TRPC4 off-target activity of TRPC6 modulators | shares compounds with TRPC6 inhibitor | HEK293 TRPC4/mu-opioid, membrane potential fluorescence | percent change from control (negative = decrease, positive = increase), % at 10 µM | actives 69% (n = 2,400) | AID 488927;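 active means membrane potential signal moved up or down beyond 5 SD of buffer control wells, in both duplicate plates, actives on both sides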;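 further: plate controls were assay buffer wells for no effect and DAMGO maximal-effect wells for full effect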
TRPC4 ctr inh 2 – second selectivity test of TRPC6 modulators against mouse TRPC4. inhibition, % at 10 µM. actives 55% (n = 2,400). shares compounds with TRPC6 inhibitor. HEK293 TRPC4/mu-opioid, membrane potential dye fluorescence; stimulated with maximal-effect DAMGO;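 active means drop in membrane potential signal beyond 5 SD of the control wells in both duplicate plates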;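 further: TRPC4 counter screen for TRPC6 hits run under conditions tuned for TRPC6 not TRPC4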
TRPC6 inh conf – mouse TRPC6 inhibitor confirmation; inhibition, % at 10 µM; HEK293-TRPC6, membrane potential dye, ACh-evoked depolarization; shares compounds with TRPC6 inhibitor; AID 488960; actives 43% (n = 3,300);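 active means fluorescence ratio falls more than 5 SD below the full-stimulation control mean, in both duplicate runs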;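 further: integrated fluorescence ratio of peak minus minimum over baseline after agonist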
TRPC6 act confirm – mouse TRPC6 activator confirmation; activation, % at 10 µM; AID 488961; HEK293-TRPC6 membrane potential dye fluorescence, FDSS; shares compounds with TRPC6 inhibitor; actives 11% (n = 2,800);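 active means ratio signal rise beyond 5 SD above unstimulated control wells' mean, seen in both duplicate runs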;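 further: plate controls were buffer EC0 wells for no effect and acetylcholine ECmax response for full effect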
The depositor's hits bear a star. Hits are enriched below; roughly 2.5% of the tested compounds scored in any of these assays.

What do the screens show for `COC(=O)CSc1nc(-c2ccc(F)cc2)cc(C(F)(F)F)n1`?
TRPC4 block: inactive; TRPC4 potent: inactive; TRPC6 inhibitor: inactive; TRPC4 act: inactive; Platelet DG rel: 0; TRPC6 act: inactive

Results for OCCNCCCCOc1cccc(Br)c1 ?
TRPC4 block: inactive; TRPC4 potent: inactive; TRPC6 inhibitor: inactive; TRPC4 act: inactive; Platelet DG rel: -2; TRPC6 act: inactive

How did CCCOc1ccc(C(=O)NCC(c2cccs2)N(C)C)cc1OC (stereo unspecified) do in these assays?
TRPC4 block: inactive; TRPC4 potent: inactive; TRPC6 inhibitor: inactive; TRPC4 act: inactive; Platelet DG rel: 10; TRPC6 act: inactive

What do the screens show for `COc1ccc2nc(SCC(=O)NCc3ccc(OC)c(OC)c3)[nH]c2c1`?
TRPC4 block: inactive; TRPC4 potent: inactive; TRPC6 inhibitor: inactive; TRPC4 act: inactive; Platelet DG rel: -2; TRPC6 act: inactive

How did COc1ccc(CC(=O)Nc2cc(Cl)ccc2C(=O)O)cc1 do in these assays?
TRPC4 block: inactive; TRPC4 potent: inactive; TRPC6 inhibitor: inactive; TRPC4 act: inactive; Platelet DG rel: 2; TRPC6 act: inactive

Results for Cn1c(=O)c2c(nc(CN3CCc4ccccc4C3)n2Cc2ccccc2)n(C)c1=O ?
TRPC4 block: inactive; TRPC4 potent: 46*; TRPC6 inhibitor: -5.7*; TRPC4 act: inactive; Platelet DG rel: 2; TRPC6 act: inactive; HEK293 TRPC6 ctr: inactive; HEK293 MPD ctr 2: inactive; TRPC4/MOR mod: 109%*; TRPC4 ctr inh 2: 68%*; TRPC6 inh conf: inactive

What do the screens show for `CN1CCN(c2ncnc3sc(-c4ccccc4)cc23)CC1`?
TRPC4 block: inactive; TRPC4 potent: inactive; TRPC6 inhibitor: -6.2*; TRPC4 act: inactive; Platelet DG rel: -2; TRPC6 act: inactive; HEK293 TRPC6 ctr: inactive; HEK293 MPD ctr 2: inactive; TRPC4/MOR mod: inactive; TRPC4 ctr inh 2: 38%*; TRPC6 inh conf: inactive; TRPC6 act confirm: inactive

What do the screens show for `O=C(CSCc1ccc(F)cc1)N1CCN(c2ccc(F)cc2)CC1`?
TRPC4 block: inactive; TRPC4 potent: inactive; TRPC6 inhibitor: -5.4*; TRPC4 act: inactive; Platelet DG rel: -5; TRPC6 act: inactive; HEK293 TRPC6 ctr: inactive; HEK293 MPD ctr 2: inactive; TRPC4/MOR mod: inactive; TRPC4 ctr inh 2: inactive; TRPC6 inh conf: inactive; TRPC6 act confirm: inactive

What do the screens show for `CCn1c(SCC(=O)Nc2nccs2)nnc1-c1ccccn1`?
TRPC4 block: inactive; TRPC4 potent: inactive; TRPC6 inhibitor: inactive; TRPC4 act: inactive; Platelet DG rel: 0; TRPC6 act: inactive

How did O=C(CCC(=O)N1CCOc2ccc(Cl)cc21)NCc1ccccc1 do in these assays?
TRPC4 block: inactive; TRPC4 potent: inactive; TRPC6 inhibitor: inactive; TRPC4 act: inactive; Platelet DG rel: -6; TRPC6 act: inactive

How did O=c1[nH]cc(S(=O)(=O)NCc2ccccc2)c(=O)[nH]1 do in these assays?
TRPC4 block: inactive; TRPC4 potent: inactive; TRPC6 inhibitor: inactive; TRPC4 act: inactive; Platelet DG rel: -6; TRPC6 act: inactive

What do the screens show for `C[n+]1cccc2ccc3c(c21)OC(N)=C(C#N)C3c1ccccc1` (stereo unspecified)?
TRPC4 block: inactive; TRPC4 potent: inactive; TRPC6 inhibitor: -9.2*; TRPC4 act: inactive; Platelet DG rel: 17; TRPC6 act: inactive; HEK293 TRPC6 ctr: -284%*; HEK293 MPD ctr 2: 80%*; TRPC4/MOR mod: -48%*; TRPC4 ctr inh 2: 60%*; TRPC6 inh conf: 74%*; TRPC6 act confirm: inactive

Results for CCn1c(SCc2ccc(Cl)cc2Cl)nc2nc3c(cc2c1=O)CCCC3 ?
TRPC4 block: inactive; TRPC4 potent: inactive; TRPC6 inhibitor: inactive; TRPC4 act: inactive; Platelet DG rel: 11; TRPC6 act: inactive

Results for OCCNc1c2ccccc2nc2ccccc12 ?
TRPC4 block: inactive; TRPC4 potent: inactive; TRPC6 inhibitor: -9.5*; TRPC4 act: inactive; Platelet DG rel: 25; TRPC6 act: inactive; HEK293 TRPC6 ctr: -233%*; HEK293 MPD ctr 2: inactive; TRPC4/MOR mod: -38%*; TRPC4 ctr inh 2: 46%*; TRPC6 inh conf: 56%*; TRPC6 act confirm: inactive

Results for CCN(CC)CCCCN1c2ccccc2Sc2ccccc21 ?
TRPC4 block: inactive; TRPC4 potent: inactive; TRPC6 inhibitor: -6.5*; TRPC4 act: inactive; Platelet DG rel: 5; TRPC6 act: inactive; HEK293 TRPC6 ctr: inactive; HEK293 MPD ctr 2: inactive; TRPC4/MOR mod: inactive; TRPC4 ctr inh 2: 69%*; TRPC6 inh conf: 48%*; TRPC6 act confirm: inactive

How did CC(C)(C)NC(=O)c1cccc2c1OC(C)(C)C2 do in these assays?
TRPC4 block: inactive; TRPC4 potent: inactive; TRPC6 inhibitor: inactive; TRPC4 act: inactive; Platelet DG rel: 7; TRPC6 act: inactive

Results for CC1=C(CC(=O)O)c2cc(F)ccc2/C1=C/c1ccc(S(C)=O)cc1 (stereo unspecified) ?
TRPC4 block: inactive; TRPC4 potent: inactive; TRPC6 inhibitor: inactive; TRPC4 act: inactive; Platelet DG rel: -5; TRPC6 act: inactive

Results for O=Cc1ccc2ccc3cccnc3c2n1 ?
TRPC4 block: inactive; TRPC4 potent: inactive; TRPC6 inhibitor: -9.8*; TRPC4 act: inactive; Platelet DG rel: -4; TRPC6 act: inactive; HEK293 TRPC6 ctr: -386%*; HEK293 MPD ctr 2: 95%*; TRPC4/MOR mod: -60%*; TRPC4 ctr inh 2: 68%*; TRPC6 inh conf: 78%*; TRPC6 act confirm: inactive
